SKN-1 block: blocks SKN-1 activity in C. elegans; C. elegans VP596 Pgst-4::GFP/RFP ratio, acrylamide-induced, 24 h; inhibition, % at 21.8 µM; 360,000 tested, 0.49% active;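 active = interference check ratio from 0.5 to 1.5 plus GFP to RFP signal ratio inhibition reaching or exceeding a fixed threshold, cut at about 30% in these data, passing the limit was not always enough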
Neddyl block: blocks human cullin neddylation. P61081+Q13564. TR-FRET cullin neddylation, biochemical. calls only at 25 µM. 360,000 tested, 0.58% active; in the data active = inhibition above about 36%
Tn7 DDE FP: DD(E)-Tn7 binding inhibition, primary FP screen | FP displacement of FITC-Tn7 peptide from fibrin DD(E); 0% = median of compound wells per plate | inhibition, % at 8.3 µM | 370,000 tested, 0.13% active | AID 720508;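 active = inhibition above the mean of compounds falling within the control limits plus 3 SD of them, cut at about 14% in these data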;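 also: 0% = plate median of compound wells and 100% = 10 µM Aha-Tn7 peptide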
Target sequence (P02675 whole entry, looked up): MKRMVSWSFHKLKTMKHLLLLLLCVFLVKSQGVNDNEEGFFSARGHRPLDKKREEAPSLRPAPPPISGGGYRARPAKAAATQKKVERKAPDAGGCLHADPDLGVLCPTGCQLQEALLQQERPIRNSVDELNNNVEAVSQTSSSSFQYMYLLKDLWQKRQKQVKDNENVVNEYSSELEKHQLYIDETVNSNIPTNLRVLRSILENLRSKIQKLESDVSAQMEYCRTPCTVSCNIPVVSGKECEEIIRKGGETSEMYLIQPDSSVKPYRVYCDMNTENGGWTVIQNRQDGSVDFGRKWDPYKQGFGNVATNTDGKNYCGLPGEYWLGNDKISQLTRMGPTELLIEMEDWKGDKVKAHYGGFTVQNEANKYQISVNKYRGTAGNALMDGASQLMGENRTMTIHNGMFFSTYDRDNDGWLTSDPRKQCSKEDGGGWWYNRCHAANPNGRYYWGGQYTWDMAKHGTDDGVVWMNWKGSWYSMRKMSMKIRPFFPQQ
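system = human fibrin DD(E) protein | quantity = DD(E) 2 µM final | medium = Tris/NaCl/CaCl2 buffer, pH 7.8 | also added = labelled Tn7 tracer, 0.1 µM | compound dosing = single point at 8.3 µM | timing = compound with protein 10 min, then 3 h after probe, room temperature | signal = FP measurement | benchmarks = Aha-Tn7 high control | repeats = one replicate per compound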
MT1-MMP act inh: MT1-MMP (human) activation inhibition. 360,000 tested, 0.061% active. AID 651647. HT1080 RFP-PRO-GFP cells, GFP/RFP ratio fluorescence, overnight; percent of plate control window, DMSO zero. GFP/RFP ratio change, % at 20 µM. P50281;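 active = GFP/RFP ratio change of at least 30% with cell ATP level not reduced by more than half and red fluorescence within 50% of control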
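Material – HT1080 RFP-PRO-GFP cells · Control set – DMSO wells and RFP-L50D-GFP cells · Incubation – overnight cell settling, then overnight compound exposure, 37 °C, 5% CO2 · Compound dosing – single-point 20 µM compound, 1% DMSO · Read-out – GFP/RFP fluorescence ratio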
Tn6 DDE FP: disrupts Tn6 cyclic peptide binding to fibrin D-Dimer-E complex | 370,000 tested, 0.21% active | P02675 | inhibition, % at 8.3 µM | Fibrin DD(E) TRITC-Tn6 fluorescence polarization displacement | AID 720509;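 active = inhibition above a per-campaign cutoff: mean of compounds within control limits plus 3 SD, cut at about 15% in these data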;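 also: 0% = median of all compound wells on the plate and 100% = blocking peptide control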
KLK7 zymogen act: activators of human kallikrein-7 zymogen. purified proKLK7, EDANS-DABCYL substrate fluorescence; 100% is mature enzyme control, 0% vehicle. 370,000 tested, 0.9% active. activation, % at 7 µM. P49862;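 active = activation above the mean of all tested compounds plus 3 SD, computed per campaign excluding outliers beyond control limits, cut at about 13% in these data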
KLK7 act conf: confirmation of human kallikrein-7 zymogen activators; shares compounds with KLK7 zymogen act; activation, % at 7 µM; 3,200 tested, 68% active; purified proKLK7, EDANS-DABCYL substrate fluorescence; scaled: vehicle 0, mature enzyme 100;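 active = activation, as change over the incubation, above the mean of all tested compounds plus 3 SD, cut at about 13% in these data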
EDANS-DABCYL int: fluorescence interference counter-screen for KLK7 activators; shares compounds with KLK7 zymogen act; EDANS-DABCYL substrate fluorescence interference, no enzyme, 4 h; solvent 0%, active enzyme control 100%; activation, % at 7 µM; 3,200 tested, 80% active;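 active = activation above the all-compound mean plus 3 SD, ignoring values outside control-based bounds, cut at about 4.8% in these data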;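 also: value is the 4 h activation minus the activation read at time zero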
Active calls of the source: *. The list is not random: actives were taken first. Their share in the collection is about 2.2%.

For O=c1[nH]c2cc3c(cc2cc1CN(Cc1nnnn1CC1CCCO1)C1CCCCC1)OCO3 (stereo not drawn) the results were SKN-1 block -1, Tn7 DDE FP -1, MT1-MMP act inh -10, Tn6 DDE FP -9, KLK7 zymogen act 51*, KLK7 act conf -90 and EDANS-DABCYL int -73.
O=C1[C@H](Cc2ccccc2)NCC=CC[C@@H](c2ccc(Cl)cc2)N1Cc1ccccc1 was read as SKN-1 block 2, Neddyl block inactive, Tn7 DDE FP -2, MT1-MMP act inh -2, Tn6 DDE FP -3 and KLK7 zymogen act 0.
For O=c1cc(CN2CCOCC2)c2cc(Cl)c(O)cc2o1 the results were SKN-1 block 7, Tn7 DDE FP -5, MT1-MMP act inh 0, Tn6 DDE FP -8, KLK7 zymogen act 54*, KLK7 act conf 63* and EDANS-DABCYL int 77*.
`Cc1ccc2nc(-c3cccc(S(=O)(=O)N(C)C)c3)cn2c1` gave SKN-1 block 1, Neddyl block inactive, Tn7 DDE FP 4, MT1-MMP act inh 1, Tn6 DDE FP 1 and KLK7 zymogen act 0.
For CCOc1ccc(CCNC(=O)COC(=O)c2cccnc2OCC)cc1OCC the results were SKN-1 block -2, Neddyl block inactive, Tn7 DDE FP 5, MT1-MMP act inh 6, Tn6 DDE FP 4 and KLK7 zymogen act 0.
Cc1ccc(-c2nc3ncccn3c2NC(=O)C2CC2)cc1 was read as SKN-1 block -5, Tn7 DDE FP 6, MT1-MMP act inh -2, Tn6 DDE FP 11, KLK7 zymogen act 17*, KLK7 act conf 32* and EDANS-DABCYL int 45*.
`COc1ccccc1-c1coc2c(CN3CCOCC3)c(O)ccc2c1=O` gave SKN-1 block 7, Tn7 DDE FP 2, MT1-MMP act inh 1, Tn6 DDE FP 3, KLK7 zymogen act 159*, KLK7 act conf 66* and EDANS-DABCYL int 58*.
For N#CCSc1ccc2nc(-c3ccccc3)cn2n1 the results were SKN-1 block -15, Tn7 DDE FP -2, MT1-MMP act inh 1, Tn6 DDE FP 2, KLK7 zymogen act 16*, KLK7 act conf 32* and EDANS-DABCYL int 32*.
`CCOC(=O)CSc1ccc(-c2nc3ccccc3[nH]2)cn1` gave SKN-1 block 18, Neddyl block inactive, Tn7 DDE FP 1, MT1-MMP act inh -7, Tn6 DDE FP -7 and KLK7 zymogen act 2.
For CC(=O)Nc1c(OC(C)=O)ccc2c(C)cc(=O)oc12 the results were SKN-1 block -1, Tn7 DDE FP 0, MT1-MMP act inh -1, Tn6 DDE FP -3, KLK7 zymogen act 175*, KLK7 act conf 489* and EDANS-DABCYL int 515*.
COc1ccc(-c2cc3nc(CCl)[nH]c(=O)c3s2)cc1 was read as SKN-1 block 6, Neddyl block inactive, Tn7 DDE FP -5, MT1-MMP act inh -2, Tn6 DDE FP -6, KLK7 zymogen act 19*, KLK7 act conf 3 and EDANS-DABCYL int 4.
Screening CC(=O)Nc1cncc(-c2cccc(C(=O)NCCN(C)C)c2)n1 returned SKN-1 block 23, Neddyl block inactive, Tn7 DDE FP 0, MT1-MMP act inh 7, Tn6 DDE FP 5 and KLK7 zymogen act 1.
Screening Cc1ccc(-c2nn(-c3ccccc3)cc2/C=C/C(=O)Nc2nccs2)cc1 returned SKN-1 block 9, Tn7 DDE FP -2, MT1-MMP act inh 3, Tn6 DDE FP -1 and KLK7 zymogen act -116.
For CCOC(=O)C1CCCN(C(=O)c2cccc(S(=O)(=O)N(C)c3ccc(OC)cc3)c2)C1 (stereo not drawn) the results were SKN-1 block 15, Neddyl block inactive, Tn7 DDE FP -7, MT1-MMP act inh -4, Tn6 DDE FP 4 and KLK7 zymogen act 0.
`CCCc1cc(=O)oc2c(CN3CCCC3)c(O)ccc12` gave SKN-1 block 18, Tn7 DDE FP 7, MT1-MMP act inh 0, Tn6 DDE FP 8, KLK7 zymogen act 60*, KLK7 act conf 72* and EDANS-DABCYL int 69*.
O=C(c1cc2ccccc2o1)c1cccs1 was read as SKN-1 block 13, Neddyl block inactive, Tn7 DDE FP 4, MT1-MMP act inh 1, Tn6 DDE FP 1 and KLK7 zymogen act -1.
`CN(C)S(=O)(=O)c1ccc(-c2cn3ccccc3n2)cc1` gave SKN-1 block 26, Tn7 DDE FP 7, MT1-MMP act inh 10, Tn6 DDE FP 2, KLK7 zymogen act 30*, KLK7 act conf 22* and EDANS-DABCYL int 31*.
O=C(Nc1ccc2ncccc2c1)c1cccc(Br)c1 was read as SKN-1 block 18, Neddyl block inactive, Tn7 DDE FP 1, MT1-MMP act inh 8, Tn6 DDE FP -8 and KLK7 zymogen act -1.
CCOC(=O)N(C)[C@H]1C[C@H]2c3[nH]c4ccccc4c3CCN2C(=O)[C@H]1[C@H](C)O was read as Tn7 DDE FP 1, Tn6 DDE FP -5, KLK7 zymogen act 50*, KLK7 act conf 8 and EDANS-DABCYL int 5.9*.
For COc1ccccc1-c1c(C)oc2c(CN3CCCCC3C)c(O)ccc2c1=O (stereo not drawn) the results were SKN-1 block 8, Tn7 DDE FP 3, MT1-MMP act inh -1, Tn6 DDE FP 5, KLK7 zymogen act 53*, KLK7 act conf 66* and EDANS-DABCYL int 69*.
`COc1cnn(-c2cc(Oc3ccc(C)cc3)ncn2)c(=O)c1Cl` gave SKN-1 block 1, Neddyl block inactive, Tn7 DDE FP 1, MT1-MMP act inh 7, Tn6 DDE FP -6 and KLK7 zymogen act -1.
Screening Cc1cc(C)c2oc(C(=O)N3CCN(Cc4ccccc4)CC3)cc(=O)c2c1 returned SKN-1 block -11, Neddyl block inactive, Tn7 DDE FP 3, MT1-MMP act inh 2, Tn6 DDE FP -5 and KLK7 zymogen act 0.
Screening CCOCCOC(=O)C1=C(C)NC2=C(C(=O)CC(c3cccs3)C2)C1c1ccsc1 (stereo not drawn) returned SKN-1 block -5, Tn7 DDE FP 3, MT1-MMP act inh -2, Tn6 DDE FP -1, KLK7 zymogen act 90*, KLK7 act conf -4 and EDANS-DABCYL int -1.

Bioassay records as filed in PubChem BioAssay.
